Test results taken from PubChem BioAssay.
The source made the active and inactive calls.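 The calls were made as follows, unless noted: active = GFP response above 150% of the DMSO level; inconclusive = fewer than 70 events counted for a yeast strain; inactive = the rest.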

Experiments:
[1] = hit retest on RPL19A-GFP reporter strain – cell-based, S. cerevisiae, flow cytometry, cherry picks, mother/daughter gates, confirmation (AID 2270;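 active = GFP response below 50% of the DMSO control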); details: 3 h, at 10 µM, stronger effect = lower value, 100 = same GFP as DMSO wells
[2] = yeast TOR pathway reporter LAP4-GFP change – cell-based, cherry picks, flow cytometry, mother/daughter gates, confirmation (AID 2271;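 active = GFP response above 150% of the DMSO control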;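 also: ratio of sample to DMSO plate mean so 100% equals DMSO level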); details: S. cerevisiae LAP4-GFP strain, 3 h, at 10 µM, stronger effect = higher value, 100 means same as DMSO control
Method in brief: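 Measured by: GFP by flow cytometry. Test system: GFP-fusion yeast strain. Input: yeast cells seeded at OD600 of 0.2. Timing: 30 °C, 3 h compound incubation, rotating. Buffer or medium: synthetic complete medium for yeast. Benchmarks: DMSO-only negative wells, rapamycin 400 ng/mL positive wells. Compound: 10 µM single dose.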

[3] = TOR pathway reporter MEP2-GFP, retest of hits – S. cerevisiae, flow cytometry GFP, cherry picks, confirmation (AID 2272;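 active = GFP response above 150% of the DMSO control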;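 also: ratio of well signal to plate DMSO mean so 100% equals DMSO level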); details: S. cerevisiae MEP2-GFP strain, 3 h, at 10 µM, stronger effect = higher value
[4] = yeast AGP1-GFP fluorescence change, single-dose – cell-based, flow cytometry, S. cerevisiae, cherry picks, confirmation (AID 2273);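 also: median GFP channel fluorescence over the whole cell population gate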; details: S. cerevisiae AGP1-GFP strain, 3 h, at 10 µM
[5] = TOR pathway CIT2 reporter hit retest – S. cerevisiae, GFP fusion, cherry picks, mother/daughter gates, confirmation (AID 2274); details: S. cerevisiae CIT2-GFP strain, flow cytometry, 3 h, at 10 µM, stronger effect = higher value
[6] = measured here: daughter cell gate
[7] = measured here: mother cell gate
[8] = measured here: daughter cell gate response
[9] = measured here: mother cell gate response

Structure (SMILES)	GFP response vs DMSO [1]	GFP response vs DMSO [1, 6]	GFP response vs DMSO [1, 7]	GFP response relative to DMSO [2]	GFP response relative to DMSO [2, 8]	GFP response relative to DMSO [2, 9]	GFP response vs DMSO [3]	GFP response, % of DMSO [4]	GFP response, % of DMSO [5]	GFP response, % of DMSO [5, 6]	GFP response, % of DMSO [5, 7]
Cc1ccc2nc(Cl)c3nnnn3c2c1	66.6% (inactive)	58.4%	56.7%	281% (active)	153%	270%	152% (inactive)	109% (inactive)	82.8% (inactive)	84.8%	72.3%
Cc1ccc(NC(=O)c2ccccc2O)cc1	103% (inactive)	102%	102%	100% (inactive)	95%	99.5%	110% (inactive)	101% (inactive)	104% (inactive)	106%	99.1%
COc1ccccc1OC(C)C(=O)Nc1ccccc1C(=O)NCC1CCCO1 (centres undefined)	97% (inactive)	95.2%	97.2%	97.7% (inactive)	97.9%	97.5%	99.5% (inactive)	103% (inactive)	97.8% (inactive)	98.3%	96.8%
COc1ccccc1C1CCN(Cc2c(C)[nH]c3ccccc23)CC1	103% (inactive)	102%	104%	97% (inactive)	95.9%	96.2%	99% (inactive)	102% (inactive)	98.8% (inactive)	97.4%	98.1%
CC(C)Nc1nc(-c2ccccc2)nnc1-c1ccccc1	98.5% (inactive)	98.4%	97.7%	107% (inactive)	102%	109%	106% (inactive)	96.1% (inactive)	98.6% (inactive)	97.6%	98.2%
COc1ccc(C(=O)c2nccc3ccccc23)cc1	96.8% (inactive)	86.1%	91.3%	106% (inactive)	104%	99.3%	96.2% (inactive)	100% (inactive)	98.3% (inactive)		
COCCNC(=O)/C(C#N)=C/c1c(N2CC(C)OC(C)C2)nc2ccccn2c1=O (centres undefined)	100% (inactive)	98.6%	100%	98.2% (inactive)	95.9%	97.3%	103% (inactive)	98.8% (inactive)	102% (inactive)	101%	101%
O=[N+]([O-])c1cc(/C=N/O)ccc1Oc1ccccc1Cl	76.7% (inactive)	75.3%	70.2%	146% (inactive)	106%	134%	146% (inactive)	135% (inactive)	155% (active)		
O=C(Nc1nnc(-c2ccccc2Cl)o1)c1ccc(S(=O)(=O)N2CCCCCC2)cc1	100% (inactive)	98.6%	99.8%	97% (inactive)	97.5%	96.2%	101% (inactive)	95.1% (inactive)	97.3% (inactive)	93.8%	98.1%
CCOC(=O)c1c(C)[nH]c(C)c1C(=O)COC(=O)c1cc2ccccc2cc1O	96.2% (inactive)	97.3%	94.8%	106% (inactive)	104%	109%	103% (inactive)	103% (inactive)	98.4% (inactive)	96.8%	96.7%
Cc1cccc(/C=C/c2onc(C)c2[N+](=O)[O-])n1	99.9% (inactive)	99.5%	96.6%	146% (inactive)	137%	147%	100% (inactive)	94.3% (inactive)	87.4% (inactive)	91.5%	82.6%
COc1cccc(N=Nc2ccc(O)c3ncccc23)c1	98.2% (inactive)	97.4%	98%	224% (active)	205%	228%	117% (inactive)	91.3% (inactive)	105% (inactive)	106%	99.7%
O=C(c1cccc2ccccc12)N1CCN(c2ccccc2F)CC1	97.8% (inactive)	92.9%	95.7%	102% (inactive)	99.1%	102%	101% (inactive)	102% (inactive)	94.4% (inactive)	92%	93.2%
CN(C)c1ccc(N=Cc2nc(-c3ccccc3)oc2OC(=O)c2cccc(Br)c2)cc1	96.2% (inactive)	90.4%	89.1%	93.7% (inactive)	84.2%	93%	94.4% (inactive)	98.1% (inactive)	92.2% (inactive)		
Cc1ccc(C(=O)Oc2oc(-c3ccco3)nc2C=Nc2ccc(Cl)cc2)cc1	102% (inactive)	98.3%	98.8%	207% (active)	168%	205%	110% (inactive)	93.8% (inactive)	106% (inactive)	111%	98%
